Measurements published in PubChem BioAssay.
Unmarked numbers belong to inactive results. Records with an inconclusive call do not appear. The source made the active and inactive calls.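 How the source made its calls, unless noted: active means growth inhibition above 25% in both replicates, a cutoff set 3 SD above the mean; inconclusive means above 25% in only one replicate; inactive means the rest.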

How the values were obtained:
[1] = S. cerevisiae growth inhibition in permissive medium (OD615), pilot counter-assay for S. cerevisiae lifespan shortening project, permissive growth control (AID 705); conditions: OD615, 24 h, at 10 µM, hits give high values
Outline: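 Test system: Saccharomyces cerevisiae strain carrying genetically modified DeaD replicative-lifespan system; buffer or medium: SC raffinose/galactose permissive medium; dosing: one dose 10 µM, DMSO 0.25% final; times: 24 h exposure, 30 °C; measured by: OD at 615 nm; read-out basis: growth inhibition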

[2] = S. cerevisiae growth inhibition in restrictive medium, OD615, pilot screen, restrictive growth control, yeast lifespan reduction project (AID 706;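 active means growth inhibition above a set limit, 3 SD over mean compound inhibition, in both replicates, cut at about 43% in these data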;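 further: modified DeaD lifespan yeast strain shifted to restrictive glucose medium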); conditions: OD615, 48 h, at 10 µM, hits give high values
Outline: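 material = engineered S. cerevisiae DeaD strain | buffer or medium = glucose-based CSMM-D restrictive medium | dosing = one concentration, 10 µM final, 0.25% DMSO | schedule = 4 h pre-growth plus 48 h compound exposure, 30 °C | detection = OD615 absorbance reading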

[3] = doxorubicin toxicity protection in MRP-1 cells – H69AR cells, CellTiter-Glo, duplicate, MRP-1 activator project, pilot screen (AID 807;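 active means viability increase at or above a cutoff of the median across tested compounds plus 3 SD, cut at about 8.5% in these data, passing the limit was not always enough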;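 further: compound pretreatment 18-22 h then 72 h combined with doxorubicin; 0% = doxorubicin alone and 100% = vehicle without doxorubicin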); conditions: H69AR viability with doxorubicin, CellTiter-Glo luminescence; at 10 µM; hits give high values
[4] = viability of PTEN-null HCT116 cells – cell-based, HCT116 clonal line, CellTiter-Glo, pilot screen (AID 824;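 active means viability at or below 27.92% in each of two runs, the all-compound median minus 4 SD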;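 further: 0% = 20 µM Hyamine control and 100% = vehicle cell control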); conditions: HCT116 PTEN-deleted viability, 60 h, at 10 µM, hits give low values
[5] = RAM pathway blockade in budding yeast – dse1pr::URA3 reporter, 5-FOA selection, pilot screen (AID 869;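 active means inhibition over a set limit, the all-compound mean plus 3 SD, in both replicate runs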;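 further: 0% = DMSO wells with no growth and 100% = 10 µM 1-NA-PP1 with full growth; RAM network block rescues cells from 5-FOA so hits raise OD615 growth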); conditions: S. cerevisiae dse1pr::URA3 5-FOA growth, OD615, 2 d; at 10 µM; hits give high values; strain carries analog-sensitive mutant Cbk1 kinase
[6] = RAM signaling pathway blockade in yeast – S. cerevisiae, Pdr1DBD-CYC8 efflux-inhibited sensitized strain, primary screen (AID 1298;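 active means RAM network inhibition above 8.4% in each of two replicates, 3 SD over the compound average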;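 further: 0% = DMSO untreated cells without growth and 100% = 10 µM 1-NA-PP1 full growth; higher means more yeast growth rescued from 5-FOA killing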); conditions: S. cerevisiae cbk1-as DSE1-URA3 strain, 5-FOA growth OD615, 2 d; at 50 µM; hits give high values

SMILES | growth inhibition [1] [%] | growth inhibition [2] [%] | viability increase [3] [%] | viability [4] | inhibition [5] [%] | RAM network inhibition [6] [%]
COc1cc(NC(=O)COc2ccc(-n3cnnn3)cc2)c(OC)cc1Cl | -3.27 | -5.83 | -5.31 | 46.9% | 2.55 | 2.93
Cc1cc2nc3c(c(=O)n2[nH]1)CCCC3 | -6.41 | 0.415 | -1.07 | 105% | 1.09 | -0.25
Cc1noc(C)c1CSc1nnc(-c2cc(Cl)ccc2Cl)n1N | 8.57 | 8.54 | -2.82 | 95% | 1.9 | 2.06
CCN1CCN(c2cc(C)c3cc(NC(=O)c4ccc5c(c4)OCO5)ccc3n2)CC1 | -12.3 | -7.6 | -8.06 | 47.2% | -0.365 | 3.21
COc1ccc(OC(C)C(=O)Nc2cccc(OC)c2)cc1 (stereo not given) | -4.58 | -2.9 | -4.64 | 97.9% | 0.625 | -0.52
O=C(C1CC1)N1CCc2cc(Br)cc(S(=O)(=O)N3CCCCCC3)c21 | -4 | -6.99 | -3.17 | 82.1% | 1.66 | 5.99
Oc1ccc(C=NCC2COc3ccccc3O2)cc1 (stereo not given) | -7.84 | 2.85 | -5.39 | 85.3% | 1.54 | -2.56
Cc1oc(-c2cccc(Cl)c2)nc1CN1CCC(C(=O)N2CCN(c3ccccn3)CC2)CC1 | -5.81 | -1.31 | -7.36 | 27% (active) | 0.99 | 4.79
O=C(CN(C1CCCCC1)S(=O)(=O)c1ccccc1)N1CCCC1 | -9.43 | -3.8 | -2.08 | 100% | 0.885 | 2.77
CCc1c(C)sc(NC(=O)C2CCCCC2C(=O)O)c1C(N)=O (stereo not given) | 15.1 | 25.8 | -4 | 101% | 1.77 | 9.48
CCn1cc(S(=O)(=O)CC(=O)NC2CCCCC2)c2ccccc21 | -9.89 | -0.52 | -1.1 | 97.4% | 1.71 | 2.87
CCN(CC)c1ccc(CNC23CN4CN(CN(C4)C2)C3)cc1 | -8.69 | 2.79 | -2.2 | 94.1% | 1.72 | 2.4
O=c1c2cnn(-c3ccccc3)c2nc(-c2ccco2)n1-c1ccccc1 | -4.83 | -7.2 | -5.59 | 55.4% | 1.39 | 8.81
COCCNC(=O)NC1(C(F)(F)F)Oc2ccc(Cl)cc2O1 (stereo not given) | -0.985 | -0.285 | -4.63 | 41.9% | 0.43 | 5.07
CCSc1nsc(SCC)c1C(N)=O | -3.27 | -11.2 | -1.55 | 102% | 0.83 | 1.14
COc1ccc(CNC(=O)CSc2nnnn2-c2ccc(O)cc2)cc1 | -0.35 | -9.08 | -4.35 | 98.6% | 2.5 | 3.74
Cn1c(C(=O)NCCCN2CCN(c3ccccc3F)CC2)cc2c(=O)n(C)c3ccccc3c21 | -3.28 | -4.87 | -8.02 | 54.9% | 0.6 | 0.96
O/N=C1/C2C3CC4C5C3C1C5C1(OCCO1)C42 (stereo not given) | -8.1 | -16.9 | -1.45 | 99% | 1.39 | 3.89
O=C1c2ccccc2N2C(=O)c3ccccc3C2N1Cc1ccco1 (stereo not given) | -9.32 | -5.68 | -4.74 | 85.1% | 3.68 | 3.03
C#CCN1C(=O)C(O)(CC(=O)c2ccc3c(c2)OCCO3)c2ccccc21 (stereo not given) | -19 | -18.4 | -2.81 | 49.2% | 0.74 | 6.75
CCCCn1c(=NC(=O)c2ccco2)c(C(=O)OCC)cc2c(=O)n3ccccc3nc21 | 1.16 | 6.8 | -6.94 | 20.3% (active) | 0.795 | 1.9

SMILES | growth inhibition [1] [%] | growth inhibition [2] [%] | viability increase [3] [%] | viability [4] | inhibition [5] [%] | RAM network inhibition [6] [%]
CCn1cc(C(=O)NCCCOC)c2cc(OC)c(OC)cc2c1=O | -10.7 | 0.745 | -2.42 | 104% | 2.5 | 3.59
CC1=C(C(=O)N2CCOCC2)C(c2cc(C)cs2)NC(=O)N1 (stereo not given) | -9.44 | 2.88 | -0.83 | 101% | 2.48 | 3.08
COC(=O)c1ccc2[nH]c(C)c(CN3CCCC3)c(=O)c2c1 | -4.34 | 1.2 | -2.3 | 95.3% | 0.415 | 1.59
CCN(CC)CCN1C(=O)C(=O)/C(=C(/O)c2ccc(C)cc2)C1c1ccncc1 (stereo not given) | 2.04 | -2.02 | 0.64 | 97.9% | 0.635 | 5.38
O=C(NCc1cccnc1)NC1(C(F)(F)F)Oc2ccccc2O1 | 4.4 | 5.9 | -5.46 | 67.2% | 0.81 | 3.16
COC(=O)C1=C(C)N(c2ccc(F)cc2)C(=O)C1 | -6.78 | -12.3 | -2.11 | 93.6% | 1.19 | -0.26
Cc1cc2ccccc2c(=O)n1CC(=O)NCC(=O)N(C)Cc1ccccc1 | -10.2 | -4.71 | -0.97 | 98.6% | 0.475 | 5.32
CC(C)CC(NC(=O)C1CCC(C)CC1)C(=O)Nc1cccnc1 (stereo not given) | -8.21 | -12.6 | -3.68 | 89.5% | 0.035 | 0.05
O=C(CSc1nc(-c2ccncc2)nn1CC(=O)N1CCCCC1)NC1CCCC1 | -4.01 | -16.2 | -4.19 | 88% | 1.07 | -1.59
Fc1cccc(Cl)c1CSc1ncn[nH]1 | -4.97 | 10.7 | 0.29 | 85.6% | 0.52 | 2.05
CC1Cc2ccccc2N1Cc1nc2scc(-c3cccs3)c2c(=O)[nH]1 (stereo not given) | 1.81 | 0.44 | -3.6 | 95.3% | 1.77 | 5.16
O=C(Nc1cccnc1)c1ccc(CN2CCc3ccccc3C2)cc1 | -3.88 | -5.93 | -2.11 | 93.3% | 2.54 | 2.06
CN(C)c1ccc(NC(=S)c2ccccn2)cc1 | 4.71 | -11.2 | -8.3 | 47.2% | 1.82 | 3.01
COc1cc2c(cc1NC(C)=O)CCCC2 | -5.3 | -0.3 | -4.13 | 100% | 1.28 | 1.23
Cc1ccc(N=Cc2c(O)n(C)c(=O)n(C)c2=O)nc1 | 5.8 | 16.6 | 0.03 | 99.2% | 1.89 | -0.87
C=C1c2ccc(C)cc2NC(=O)N1c1ccccc1 | 3.26 | 8.36 | -3.76 | 94.2% | 0.375 | 0.1
COc1ccc(C2C(C(=O)N3CCN(c4ccccc4F)CC3)c3ccccc3C(=O)N2C)cc1 (stereo not given) | -12.2 | -6.36 | -5.64 | 74.3% | 1.3 | 4.16
COc1ccc(N(CC(=O)NCc2ccco2)S(C)(=O)=O)cc1Cl | -14.3 | -4.89 | -3.2 | 91.7% | 2.38 | 6.11
CCC1CCCCN1C(=O)Cn1c(=O)oc2ccccc21 (stereo not given) | -8.32 | -4.71 | -2.07 | 101% | 1.96 | 4.3
Cn1c(C(=O)NC2CCCCCC2)cc2c(=O)n(C)c3ccccc3c21 | 1.31 | -8.3 | -6.4 | – | 1.1 | 2.31
